Source: PubChem BioAssay AID624038 (The Scripps Research Institute Molecular Screening Center, 2012)
Among all 360,000 compounds or so, about 1,100 (0.31%) were called active.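 Rule for the calls: active = activation above the run cutoff, the mean activation of all test compounds plus 3 SD (cut at about 18% in these data); inactive = the rest.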 The full list was thinned out, with actives kept by preference.

target: Muscarinic acetylcholine receptor M5 (Homo sapiens) (UniProt P08912); assay: CHRM5 PAMs potentiating acetylcholine calcium signal – CHO-K1 cells, Fluo-8 calcium fluorescence, primary screen (AID 624038); settings: CHO-K1 hM5, Fluo-8 calcium, ACh EC20 PAM; at 3 µM; active compounds read high; 0% = ACh EC20, 100% = ACh EC100
Sequence (P08912 whole entry, looked up): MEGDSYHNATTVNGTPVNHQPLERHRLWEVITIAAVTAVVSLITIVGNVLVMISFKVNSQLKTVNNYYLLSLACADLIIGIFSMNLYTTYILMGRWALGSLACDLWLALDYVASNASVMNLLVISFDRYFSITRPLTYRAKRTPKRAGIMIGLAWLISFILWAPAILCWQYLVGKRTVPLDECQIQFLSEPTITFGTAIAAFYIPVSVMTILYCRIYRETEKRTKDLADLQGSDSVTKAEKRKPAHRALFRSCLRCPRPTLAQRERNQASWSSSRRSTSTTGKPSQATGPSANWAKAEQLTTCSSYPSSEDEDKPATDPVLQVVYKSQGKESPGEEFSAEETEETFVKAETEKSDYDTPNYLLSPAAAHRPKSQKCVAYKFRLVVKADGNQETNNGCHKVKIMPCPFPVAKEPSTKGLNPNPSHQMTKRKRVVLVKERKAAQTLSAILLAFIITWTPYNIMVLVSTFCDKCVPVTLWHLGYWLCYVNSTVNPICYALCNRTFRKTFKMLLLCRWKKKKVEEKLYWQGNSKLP
Outline: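 System: CHO-K1 hM5 cells. Reagent: acetylcholine, EC20 level. Compound dosing: single dose, 3 µM nominal final test concentration. Timing: Post-acetylcholine fluorescence recording 140 s. Detection: Fluo-8 calcium fluorescence. Read-out: % activation, ACh-normalized. Benchmarks: ACh EC20 and EC100 wells. Repeats: singlicate, one well per test compound.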

activation, inactive:
CN1C2CCC1CC(NC(=O)c1ccc([N+](=O)[O-])cc1)C2 (stereo not drawn) 0.81%
Cc1nn(C)c(C)c1Sc1ccccc1N -3.24%
CCC(C)(C)n1nnnc1C(c1ccc(OC)c(OC)c1)N1CCN(C(=O)c2ccco2)CC1 (stereo not drawn) 4.04%
CN(C)/C(=N\OC(=O)c1ccccc1)c1nonc1N -4.7%
Cc1ccccc1N(C(=O)CNC(=O)c1cccs1)C(C(=O)NC1CCCC1)c1ccncc1 (stereo not drawn) 5.18%
NC(=O)C1=C[C@@H](c2ccc3c(c2)OCO3)C[C@@H](OCCCCO)O1 -3.38%
COC(=O)c1ccc(CN2CCC(CO)(Cc3ccc(OC)cc3)CC2)cc1 -13.3%
CCN1CCN(C(=O)C2CCCN(S(=O)(=O)c3ccc(OC)c(OC)c3)C2)CC1 (stereo not drawn) -3.07%
CCC1CCCCN1CCNS(=O)(=O)c1ccc2c(c1)CCN2C(C)=O (stereo not drawn) 2.47%
COc1ccc(CCNS(=O)(=O)c2ccc(C(=O)NCc3ccco3)cc2)cc1OC 1.67%
COc1cc(C(=O)OCC(=O)NC(C)CCc2ccccc2)cc(OC)c1OC (stereo not drawn) -10.1%
CCc1nn(CCCC(=O)NCc2ccc(C)cc2)c(=O)c2cc3occc3n12 2.21%
Cc1cc(C)cc(C(=O)N2CCN=C2SCc2ccc([N+](=O)[O-])cc2)c1 -5.65%
Cc1ccc(Br)c(NS(=O)(=O)c2cccc(C(=O)N3CCNC(=O)C3)c2)c1 -1.57%
CN(C)c1ccc(/C=N/NC(=O)c2ccc(Cn3cc(Br)cn3)o2)cc1 -6.88%
Cc1ccc(S(=O)(=O)N(C)C)cc1NC(=O)CN1c2cccc3cccc(c23)S1(=O)=O -2.16%
CCc1ccc(N(CC)c2ncnc3nc[nH]c23)cc1 -3.31%
CCn1c(CNC(=O)c2ccco2)nnc1SCC(=O)Nc1cccc(F)c1 -8.95%
Cc1cccc(OCC(=O)OCC(=O)Nc2ccc(Cl)cn2)c1 5.11%
COc1ccccc1C(=O)Nc1ccc(OCC(=O)N2CCCCC2)cc1 1%
CCOC(=O)/C(=N\Nc1ccccc1Cl)N(C)C1CCS(=O)(=O)C1 (stereo not drawn) -8.17%
O=C(NNS(=O)(=O)c1ccc(Cl)cc1)C1CCN(Cc2ccccc2)CC1 -22.7%
CCOc1ccc(N(C)S(=O)(=O)c2cnc[nH]2)cc1 11.8%
CCc1nnc(NS(=O)(=O)c2ccc(NC(=S)NC(=O)/C=C/c3cccs3)cc2)s1 2.07%
CSc1ncc(C(=O)NCCCc2ccccc2)c(C)n1 -2.95%
CCOC(=O)C1CCN(Cc2ccc(-c3ccccc3)cc2)CC1 -6.76%
CCOC(=O)c1c(NC(=O)NC(C)(C)C)sc2c1CCN(C)C2 -2.43%
COc1cc(C2C3=C(CCCC3=O)OC3=C2C(=O)CCC3)ccc1OCC(=O)Nc1ccccc1 -5.18%
COc1ccc(NS(=O)(=O)c2ccc(C)c(C(=O)N(C)Cc3ccc(OC)cc3OC)c2)cc1 -3.1%
Cc1cc(C)n(Cc2cnc(N3CCOCC3)s2)n1 -0.72%
O=C(CNC(=O)COc1ccccc1)NCCc1ccccn1 -11%
O=C(CNC(=O)c1ccccc1F)c1ccc(Br)cc1 1.83%
S=C(Nc1ccc(Br)cc1Cl)N1CCC2(CC1)OCCO2 -0.18%
CC(C)Cn1c(=O)c2ccccc2n2c(CCC(=O)NCc3ccccn3)nnc12 -4.54%
O=C(NNS(=O)(=O)c1c(F)cc(F)c(Cl)c1F)C12CC3CC(CC(C3)C1)C2 -0.38%
Cc1ccc(C(=O)NC2CCN(C(=O)Nc3ccc(F)cc3)CC2)cc1 -2.54%
Cc1nn(C)c(C(=O)NNC(=S)NC2CCCCC2)c1Cl -3.58%
CN(Cc1ccccc1)C(=O)[C@@H]1CCCN1C(=O)[C@@H]1CCCN1C(=O)c1c(F)cccc1F -3.49%
O=C(COC(=O)CNC(=O)c1ccccc1F)NCC(F)(F)F 16.4%
Cc1nn(Cc2ccc(F)cc2)c(C)c1NC(=O)c1noc2c1CCc1ccccc1-2 -7.62%
O=C(Nc1cccc(C(=O)O)c1)/C(=C\c1ccccc1)NC(=O)c1ccc(Br)o1 -2.27%
CCCC(C)n1[nH]c(=O)c2c(C)cc(C)nc21 (stereo not drawn) 4.59%
Cn1nccc1NC(=O)CC(CC(=O)O)c1ccccc1 (stereo not drawn) -3.88%
CC(C)(C)OC(=O)C[C@@H]1C/C=C\C[C@@H](CC(=O)N[C@H](CO)Cc2ccccc2)C(=O)NCCOC1=O -2.01%
CCCNCc1cc(OCC)c(OCC(=O)Nc2ccccc2)cc1Br -3.11%
O=C(NC1CCN(C(=S)NCc2ccco2)CC1)c1ccc(F)cc1 -4.46%
Cc1ccc(C(=O)NC2CCN(C(=O)Nc3ccccc3Cl)CC2)cc1 -7.16%

activation, active:
O=S(=O)(NCCc1ccccc1)c1ccccc1 20.4%
COc1ccc(NC(=O)CS(=O)(=O)c2ccccc2)cc1 18.2%
CCCc1nc(-c2cc3cc(C)ccc3[nH]c2=O)no1 25%
Cn1ncc(Br)c1C(=O)NC1CCCC1 36.9%
Cc1ccc(C(c2sc3nc(C)nn3c2O)N2CCN(c3ccc(F)cc3)CC2)cc1 (stereo not drawn) 42.2%
Cc1cc(N/N=C\c2ccc(Br)cc2)nc(-n2nc(C)cc2C)n1 20.4%
COc1ccc(C(C(=O)NC2CCCCC2)N(C(=O)CCl)c2ccccc2Cl)cc1 (stereo not drawn) 28.1%
COCCNC(=O)C1CCN(C(=O)C2CC(=O)N(c3ccc(C)cc3)C2)CC1 (stereo not drawn) 19.9%
O=C(CC1(O)C(=O)N(CN2CCOCC2)c2ccccc21)c1ccccc1 (stereo not drawn) 37.4%
CCc1nnc(NS(=O)(=O)c2ccc(NC(=O)c3cccc(OC(F)(F)C(F)F)c3)cc2)s1 18.4%
CC(NC(=O)c1cc2cc(Cl)ccc2oc1=N)c1ccccc1 (stereo not drawn) 35.2%
